The EternaBench riboswitch data

Test system: MS2 coat protein
Assay: apparent Kd, MS2 coat protein; higher = weaker binding; RNA-MaP array
Method in brief: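 Binding of fluorescently labeled MS2 coat protein, at 1.5 nM to 3 μM and room temperature, was measured with or without input ligand on designed RNAs transcribed on an Illumina sequencing chip from sequenced DNA templates. Apparent Kd was defined as the median of per-cluster binding-curve fits. No design measured on fewer than 10 clusters was kept.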

[1] = designed as: OFF switch for flavin mononucleotide, no ligand
[2] = ligand present: flavin mononucleotide, designed as: OFF switch for flavin mononucleotide
[3] = designed as: ON switch for flavin mononucleotide, no ligand
[4] = ligand present: flavin mononucleotide, designed as: ON switch for flavin mononucleotide
[5] = designed as: ON switch for tryptophan, no ligand
[6] = ligand present: tryptophan, designed as: ON switch for tryptophan
[7] = designed as: OFF switch for theophylline, no ligand
[8] = ligand present: theophylline, designed as: OFF switch for theophylline

Sequence | apparent Kd [1] [nM] | apparent Kd [2] [nM] | apparent Kd [3] [nM] | apparent Kd [4] [nM] | other results
ACCAUGUAAGGAUAUCACAAGUUGAGUAGUUCGUUUGGGUGUGAGAAGGUACAUGAGGAUCACCCAUGUUCUGG | 154 | 237 |  |  | 
ACCAUGUGACAGGAUAUGUUUCUCUCAAUAAACACAGAAGGGUCUACAUGAGGAUCACCCAUGUGUAUUCUACC | 72.6 | 64.3 |  |  | 
ACCCAACAUGAGGAUCACCCAUGUGCAUGCCUCGGAGGAUAUGACCUCAUUCAUCUUUGAUCAGAAGGCCGAUCGC |  |  | 113 | 26 | 
ACCCUGUGAGGAUAUUAUUAGCUCGGCCAUAAUAAGGAUAGUAAGAAGGCACAUGAGGAUCACCCAUGUAUCCU | 21.8 | 19.2 |  |  | 
ACGAAUGGUUCAACAUGAGGAUCACCCAUGUGAUCUUCCAUUCAGGAUAUGUGUAGUAGAUCUCAACAGAAGGGAAUAAAAUAG | 35.8 | 38.7 |  |  | 
ACUCCCGCAGAAGGAUAUCCUGACUGAACGAUCGACAUGAGGAUCACCCAUGUGUCUCCGUCGAGGGAGAAGGUCUGCUGUGAC |  |  | 18.7 | 7.98 | 
AGAGAGUCAGGAUAUAAAUAUAAAGAGAUAAAGCAAACAAUUUAGAAGGGACAUGAGGAUCACCCAUGUGAUAA | 13.6 | 12.7 |  |  | 
AGCCGUUGGGAUAGACAUGAGGAUCACCCAUGUAAAAGCGAAGAGGAUAUCAGAAUUAAGACAACAGAGAAGGCAUAAAUACAA |  |  | 38.1 | 28.3 | 
AGCGACAUGAGGAUCACCCAUGUACAUUCCCGAGGACCGGUACGGCCGCCACUCGAUGGAAGUGGUAGCAGCUUGGAUGGGCCUA |  |  |  |  | apparent Kd [5]: 15.7 nM; apparent Kd [6]: 26.7 nM
AGCUGGGCUGAGAAGGCGUAUCGCUGUUAAGUGACAUGAGGAUCACCCAUGUAAUUACGAGGCUACGAGGAUAUCAACUAUGGA |  |  | 35.1 | 15.5 | 
AGGAGCGGAAUAGGAUAUUGUAGAUAUAUCAAACAAGAAGGAUUAGCUAACAUGAGGAUCACCCAUGUGGGAUCAAACUCACUC | 82.7 | 127 |  |  | 
AGGCACCAGAGAGGAUAUUAGGACAGCGAACAUGAGGAUCACCCAUGUAUGUUUGUUAGGCGAGCUAAGAAGGCUCCACGGGUU | 6.9 | 6.73 |  |  | 
AGGCGCAACGUAGGAUAUACCGGCAUUGUCCAAGUAGAAGGACGUUGUGAUCGCUAGGUAACAUGAGGAUCACCCAUGUCUUAC |  |  | 6.96 | 5.8 | 
AGGUGUCCAGGAGGAUAUGAUUGCAACACGCCCUCAGAAGGCCUUAUAUACAAAGCAUACAUGAGGAUCACCCAUGUAAUUGGA |  |  | 8.74 | 9.11 | 
AUAAAAGACAUGAGGAUCACCCAUGUAGCUCCUCGGUCUUCGAGAAGGUUCUUGCCCAGAGCGUGAAAGGAUAUCGCAUAUAUC | 353 | 448 |  |  | 
AUAAAAUGCUUAGGAUAUGUAACAGCAUGCACAUGAGGAUCACCCAUGUUAUAUUUAGUGGAAUGACAGAAGGAAGUAGAGACU |  |  | 18.6 | 13.5 | 
AUAAAUAAUUCAGGAUAUUGCGAUCAAACAACAUGAGGAUCACCCAUGUCCGUAAACACAACAAGCAAGAAGGGAAAGAAUCAA |  |  | 24.6 | 14.6 | 
AUAACGACUUCAGGAUAUCUAAUAUGGCCUAUAUGCUGAAAACAUGAGGAUCACCCAUGUCAAGGAGAGAAGGGAAGACAAACA | 13.3 | 10.2 |  |  | 
AUAAUCAAAGGAUAUGGCUAAGCACACAUGAGGAUCACCCAUGUGAUCGUUCGUACAGUUCCAGAAGGUUGGUCCA | 15 | 13.3 |  |  | 
AUACGAGCCAAGAAGGAGGGAGAUCCUGCAGUCCUAGGAUAUUGGCCACAAUCGGCGGACGACAUGAGGAUCACCCAUGUCCCG |  |  | 41.8 | 16 | 
AUACGGCGGUAAAAUCAGAGAGUAAAAGAUACCAGCAAUAAUAAAUGCCCUUGGCAGCUUCUGACAUGAGGAUCACCCAUGUAAA |  |  |  |  | apparent Kd [7]: 15.3 nM; apparent Kd [8]: 29.1 nM
AUAUUCGUUCAGGAUAUGUUAAGCUCACGCCUAACAGAAGGGAAUACAUGAGGAUCACCCAUGUGGUGAUGGGA | 498 | 426 |  |  | 
AUCAAUAAUGUUAGGAUAUCUAGCUAUUUUAUGGUAGAGAAGGAACAUGAGGAUCACCCAUGUUGAGCUAUAUU | 8.45 | 8.82 |  |  | 
AUCAUCAGUUCGGCCGCCACUGUUUGGCACAGUUGUAUCGUACAUGAGGAUCACCCAUGUCACCACAGGACCGGGAACGCCGUCG |  |  |  |  | apparent Kd (designed as: OFF switch for tryptophan, no ligand): 16.1 nM; apparent Kd (ligand present: tryptophan, designed as: OFF switch for tryptophan): 17.3 nM
AUCGCGACCCAGAAGGGAAGUCGGUGAAGCGGUUCAGGAUAUGGGCAGAGGACAUGAGGAUCACCCAUGUGCAUGUAUUCGGCA |  |  | 17.2 | 13.7 | 
AUGAUAUGGGACAUGAGGAUCACCCAUGUCGGCUUUGUCACGCAGGAUAUUGCGACUCAAAUCGUCAAGAAGGGCGGAGACUCC | 21.5 | 19.6 |  |  | 
AUGUAGUGCGAGAAGGACUCCCUCUUACACAUGAGGAUCACCCAUGUGCCCUCAAGCUAGACCGAGUAGGAUAUCGACCGCGCC | 60 | 43.6 |  |  | 

Sequence | apparent Kd [1] [nM] | apparent Kd [2] [nM] | apparent Kd [3] [nM] | apparent Kd [4] [nM] | other results
AUGUGAGGACAUGAGGAUCACCCAUGUCGGGAACCUCUCGCAGAGGAUAUUCGAGAAGCAACGUUGAAGAAGGCUGGCGAAACC | 18.1 | 13.7 |  |  | 
AUUAACAUGAGGAUCACCCAUGUUCUCACACGAGGACCGGUACGGCCGCCACUCGGUUUGGUAUUGGUCACUAGGCAGUUAGGAG |  |  |  |  | apparent Kd [5]: 15.9 nM; apparent Kd [6]: 17.6 nM
AUUACAGACUACGGCGAUACAUGAGGAUCACCCAUGUCGAGUUAGGAUAUGCAACAAUACGGCCUGCAGAAGGAACCAAGAGGG | 35.1 | 32.3 |  |  | 
AUUAGGCGGCAGAAGGCCCAUACCCGGACAUGAGGAUCACCCAUGUACUCGUUUCGCCAUAUCAGGGAGGAUAUGCCAACAACU | 17.5 | 15.8 |  |  | 
AUUAUGCAGUGAGAGGAUAUCAUCGAUAAGACAUGAGGAUCACCCAUGUGUGUCAGGGUUACACAUGAGAAGGCUCACCAAACUUU |  |  | 7.28 | 7.49 | 
AUUCCACAUGAGGAUCACCCAUGUUCUGCUCUGCAUGGAAACAGAAGGAUUCGCGUCAGGUCGAAAUAGGAUAUGUUGUCAAAG | 33.6 | 28.5 |  |  | 
AUUCGCCGAGGAUAUAAGUCGUUUGACAUGAGGAUCACCCAUGUUGUCAGUGGAAAUCGUUUAGAAGGCGGCCUCC | 18.9 | 13.4 |  |  | 
CAACGGUUAGAGAAGGCAUAGUAAAGAAUUCAAUGAGGAUAUCUAAAGAAAUGUAUAGGUCUUUUACAUGAGGAUCACCCAUGU | 17.6 | 9.47 |  |  | 
CACAUGUCAGGAUAUAGCGAUACAGUUCGACCACUUACUGCCUAGAAGGGACAUGAGGAUCACCCAUGUAAAAG | 26.1 | 61.2 |  |  | 
CACGCCAUAGGAUAUACAUGAGGAUCACCCAUGUGGUGGUAGCAGCCAUAACGGUACAGUAGAAGGAUGUGCGA | 274 | 171 |  |  | 
CACGCGGAGUUAGGAUAUAACGAUUGUCAGCCGUUAGAAGGAACCCAUCGCAAAUCUACGUCUAACAUGAGGAUCACCCAUGUU |  |  | 6.85 | 5.7 | 
CAGAGUUCCUAAGGAUAUUGCUGGUCCGCAGUUCAAGAAGGUAGGUAUAAAAUGCUUAAACAUGAGGAUCACCCAUGUCAAGCC |  |  | 6.75 | 6.08 | 
CAUCCAACACAAGGAUAUUGGACGUUUUUCAGCGCACAUGAGGAUCACCCAUGUACAAGGGAGUACAAGAAGGUGUUUUGGAUC |  |  | 27.1 | 9.49 | 
CAUCCACCUGAAGCCUCCCAAUUCCUCGAUACCAGAGGAUUAAGACUCCCUUGGCAGCGAGCUACAUGAGGAUCACCCAUGUGCC |  |  |  |  | apparent Kd [7]: 19.1 nM; apparent Kd [8]: 23.9 nM
CAUCGGGCGGUAAAUGGCGGGUACGGUGAUACCAGUUUUUGAUUUAACCCUUGGCAGCACUAUACAUGAGGAUCACCCAUGUAAU |  |  |  |  | apparent Kd [7]: 17.9 nM; apparent Kd [8]: 30 nM
CAUGCUAACAUGAGGAUCACCCAUGUUCCGGCGUAAACUGCACAGGAUAUCGAGAAUUUACAAGCCGAGAAGGGUGCGUAGCAU |  |  | 195 | 71.7 | 
CAUGGAUAAGGAUAUACAUGAGGAUCACCCAUGUAUAGAAGGAUACAAAGAUAAGAAUGUAGAAGGUAUUGGUU | 9.75 | 8.44 |  |  | 
CAUUUACAUGAGGAUCACCCAUGUUAGUAAUGCUGAGGAUAUGGUCCACGCUCCUAUUUACCAGAAGGCAGUCUUG |  |  | 19.2 | 13.8 | 
CCAAUGCAAGGAUAUACAAAAGACUCACUAAAUAGAACAAAACAUGAGGAUCACCCAUGUAGAAGGUGCUGAAC | 12.3 | 13.6 |  |  | 
CCAGCUAAAGGAUAUACUGCCGGUGUUAUGUAAUAAUUGCAACAUGAGGAUCACCCAUGUAGAAGGUAAGUGAA | 11 | 9.45 |  |  | 
CCGACCCAAGGAUAUACAUGAGGAUCACCCAUGUAUAAAAUAUACCAAGGUAAAAUAUGUAGAAGGAGGAUAUG | 6.54 | 6.17 |  |  | 
CCGAUGAUGAUAGGAUAUCUAGGAGUUAAGACGCCGUCUACAUGAGGAUCACCCAUGUUUCGAUUAGAGAAGGAUCGGGAUUCG |  |  | 13.1 | 7.13 | 
CCUCAGCAAUUGGAUACCAGUACAUCGUAAGACAUGAGGAUCACCCAUGUGGGCUUGACAUACCCUUGGCAGCCAUCCUUGAUCC |  |  |  |  | apparent Kd (designed as: ON switch for theophylline, no ligand): 234 nM; apparent Kd (ligand present: theophylline, designed as: ON switch for theophylline): 252 nM
CCUGGGACAUGAGGAUCACCCAUGUGUGUUAUCGGUGCGUGAGAGGAUAUACACAGCGUCCGUUAGUAGAAGGCUCAUGAUGUA | 88.3 | 52.5 |  |  | 
CCUUGUGUGAAGGAUAUAGGUUUAUGUUUCUGUCUAGAAGGUCACACAUGAGGAUCACCCAUGUAUAUCCUAGA | 18.3 | 51.6 |  |  | 
CGACAUUAGUAGAAGGAGGAGUAGCGAUAGAGCCUAGGAUAUACGAACAAAUACAUGAGGAUCACCCAUGUUGACGAUCCAUCA | 49 | 45.8 |  |  | 
CGAUCCUUGCAGAAGGACUAAAACCAAAUACCAGUAGGAUAUGCAACAUGAGGAUCACCCAUGUGACGAAGGAUGCGGGAAAUA | 8.82 | 8.69 |  |  | 
